Only some compounds are listed: those with a hit (about 6.7% of all), similar ones and a draw of the others.
Beta cell apopt: inhibitors of cytokine-induced beta cell apoptosis, primary screen, luminescence; INS-1E cytokine-induced death, ATP luminescence, 48 h; percent of positive-control rescue, neutral wells zero; protection from apoptosis, % (concentration not given with the values); 300,000 compounds, 0.8% hits; AID 435005, 2010;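 active = Every replicate reaches about 75%, or at least half do and their mean reaches it too, limit read from the data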;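 note: higher means more ATP so stronger rescue from cytokine killing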
CSC inhib: cancer stem cell viability inhibitors, primary screen, luminescence; cancer stem cell-like cells viability; inhibition, % at 7.5 µM; 300,000 compounds, 1.1% hits; in the data active = inhibition above about 75%; tested in HMLE shEcad cells
CHOP inhibitor: inhibitors of CHOP promoter induction, primary screen, cell-based, unfolded protein response, luciferase reporter; CHO-K1 CHOP-promoter luciferase, tunicamycin-induced, 15-18 h; inhibition, % at 10 µM; 220,000 compounds, 3.8% hits; AID 2732, 2010;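 active = compounds that reduced the stress-induced luciferase reporter signal by more than about 70% of percent inhibition, limit read from the data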
PREPL inh: PREPL enzyme inhibitors, primary screen, biochemical, fluorescence polarization. Prolyl endopeptidase-like (Homo sapiens), Q4J6C6. recombinant PREPL, fluorescence polarization activity-based probe. inhibition, % at 5.96 µM. 320,000 compounds, 0.68% hits. AID 2751, 2010; in the data active = inhibition above about 43%
T cruzi repl: inhibitors of intracellular T. cruzi growth, primary screen, luminescence, NIH3T3 host cells; T. cruzi beta-gal in NIH3T3, 90 h; inhibition, % (no concentration beside the values); 300,000 compounds, 1.4% hits;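 active = mean inhibition across valid replicates above about 55%, limit read from the data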;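 note: signal also drops with host cell toxicity which is not excluded here; higher percent means less beta-gal luminescence so fewer parasites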
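System: NIH/3T3 fibroblasts plus reporter T. cruzi. Medium: DMEM plus 2% FBS. Probe or stimulus: 5000 reporter trypomastigotes per well. Compound: single 50 nL compound addition per well in DMSO. Incubation: co-culture of at least 90 h after 3 h attachment. Detection: GalScreen β-gal luminescence, detergent lysis, 60 min. Evaluation: parasite load inhibition, %.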
GRIN3A LBD mod: binders of NR3A ligand-binding domain, primary screen, biophysical, differential scanning fluorimetry, uHTS | Glutamate receptor ionotropic, NMDA 3A (GRIN3A) ligand-binding domain | AID 1259313, 2017 | NR3A LBD differential scanning fluorimetry, Tm shift; 0% = protein alone, 100% = glycine-bound protein | Tm shift relative to glycine control, % at 25 µM | 340,000 compounds, 2.5% hits;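 active = melting temperature shift of at least 10% of the positive control shift, at one fixed dose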
A number is an active result; . = inactive; ? = inconclusive; / = no result shown.

SMILES | Beta cell apopt | CSC inhib | CHOP inhibitor | PREPL inh | T cruzi repl | GRIN3A LBD mod
COC(=O)C1=CN(c2cc(C)cc(C)c2)C=C(C(=O)OC)C1c1ccc(OC)c(O)c1 | . | . | / | . | . | .
N#Cc1ccc(N[C@@H]2CCN3C(=O)c4ccccc4[C@@H]3C[C@H]2O)cc1 | / | / | / | / | / | .
O=S(=O)(Nc1nc2ccccc2nc1N1CCN(c2ccccc2)CC1)c1ccc(F)cc1 | . | . | . | . | . | 24
Cn1c(CNC(=O)CCNC(=O)c2cccc(Cl)c2)cc(=O)n(C)c1=O | . | . | / | . | . | 12
O=C(N=C1SC2CS(=O)(=O)CC2N1c1ccccc1Cl)C1CCCO1 (centres undefined) | . | . | / | . | . | .
O=C(CCn1c(=O)oc2ccccc21)Nc1ccc(N2CCOCC2)cc1 | . | / | / | . | . | .
O=C(CN1CCN(S(=O)(=O)c2ccc(Cl)cc2)CC1)Nc1ccc(N2CCOCC2)cc1 | . | . | . | . | . | 10
Cc1[nH]n(C(N)=S)c(=O)c1N=Nc1cc(C(F)(F)F)ccc1Cl | . | . | / | . | . | 12
Cc1ccc2c(C)ccc(O)c2n1 | ? | . | . | . | . | .
O=C(OCc1nc2ccsc2c(=O)[nH]1)c1cc(Br)c(Br)s1 | . | . | / | . | . | 22
O=C(c1cc(-c2cccs2)on1)N1CCCc2ccccc21 | / | / | . | . | . | .
COc1cc(C(=O)NCC(c2ccco2)N2CCOCC2)cc(OC)c1OC (centres undefined) | / | . | / | . | . | .
O=c1[nH]c(CN2CCN(C/C=C/c3ccccc3)CC2)nc2cc(Cl)ccc12 | . | . | . | . | 61 | .
COc1ccccc1OCCNC(=O)CCC(=O)N1CCOCC1 | / | / | / | / | / | .
CCCn1cnc2cc(NC(=O)c3cccs3)ccc21 | . | . | . | . | . | .
NS(=O)(=O)c1ccc(CNC(=S)NC2CC2)cc1 | . | . | . | . | . | .
O=c1nc(N2CCCC2)nc(N2CCCC2)[nH]1 | . | . | / | . | . | .
CCC(=O)c1ccccc1OCCCCn1cncn1 | . | . | / | . | . | .
O=[N+]([O-])c1cc(S(=O)(=O)Nc2ccc(Cl)cc2)ccc1N/N=C/c1ccncc1 | . | . | . | . | . | 12
Nc1nccc(SCc2ccccc2)n1 | / | / | / | / | / | .
Cc1ccc2nc(N3CCN(Cc4nnnn4Cc4ccccc4)CC3)c(C#N)cc2c1 | . | . | 91.6 | . | . | .
O=C1C(F)=CC(COC(c2ccccc2)(c2ccccc2)c2ccccc2)OC1n1cc(F)c(=O)[nH]c1=O (centres undefined) | / | / | / | / | / | .
O=c1c2ccccc2nc(CSc2nnnn2-c2ccccc2)n1-c1ccccc1Cl | . | . | 71 | . | . | .
C/C(=N\Nc1nc(-c2ccccc2O)nc2ccccc12)c1ccccc1 | . | . | . | . | . | 13.4
CCOc1ccc2oc(C(=O)NCc3ccccc3CN3CCCC3)c(C)c2c1 | . | . | / | . | / | .
SMILES | Beta cell apopt | CSC inhib | CHOP inhibitor | PREPL inh | T cruzi repl | GRIN3A LBD mod
CCN1CCN(Cc2ccc(NC(=O)c3cc(NC(=O)c4cnn(-c5ccccc5)c4N)cc(OC)c3)cc2C(F)(F)F)CC1 | 109 | 131 | . | . | . | .
COc1ccc(CC(=O)Nc2cccc(S(=O)(=O)N3CCCCCC3)c2)cc1OC | 86.7 | . | 70.6 | . | . | .
O=c1cc(N2CCC3(CC2)OCCO3)[nH]c(=O)n1C1CCCCC1 | . | . | . | . | . | .
Cc1ccc(C(C)C)c(OCc2ccc(C(=O)N/N=C/c3cccc(O)c3O)cc2)c1 | 90 | 111 | 107 | . | 58 | 24
C=CCNC(=S)N1CCN(C2CCCCC2)CC1 | . | . | . | . | . | .
CC(C)Sc1nc2c(cnn2-c2ccccc2)c(=O)[nH]1 | / | . | 71.7 | . | . | .
Cc1ccc(COC(=O)CN2C(=O)NC3(CCCCC3C)C2=O)cc1 (centres undefined) | / | / | / | / | / | 11

Assay outcomes: PubChem BioAssay, several laboratories
